# Measured values collected from several papers.
# Each line is one published result; the experiments were not run side by side.
SMILES,assay,test system,conditions,solubility
Clc1ccc(CSc2nnc(-c3ccccn3)n2Cc2ccco2)cc1Cl,,aqueous buffer,pH 6.2,0.29 µg/mL
CCc1cc(OC)cc2c(/C=N/NC(=N)NCCc3ccc(C#N)cc3)c[nH]c12,,PBS,"2 h, pH 7.4",55.5 µM
CCCCCCC#Cc1cncc(-c2nnc(SCc3cc([N+](=O)[O-])cc([N+](=O)[O-])c3)n2C)c1,,PBS,,< 1.6 µM
COc1ccc(NC(=O)N2CCCCN3[C@H](CN(C)C)[C@H](c4ccc(C#Cc5ccccc5)cc4)[C@@H]3C2)cc1,,aqueous buffer,pH 1,155 µM
O=C(CCCN1CCC2(CC1)C(=O)NCN2c1ccccc1)N(CC1CCCCC1)c1ccccc1,,PBS,"24 h, pH 7.4, 37 °C",626 µM
CC[C@H](C)[C@H](NC(=O)[C@H](CO)NC(=O)[C@H](CCCNC(=N)N)NC(C)=O)C(=O)N[C@H]1CSSC[C@@H](C(=O)N[C@H](C(N)=O)[C@@H](C)O)NC(=O)[C@H](CCCNC(=N)N)NC(=O)[C@H](Cc2c[nH]cn2)NC(=O)[C@H](C)NC(=O)CNC(=O)[C@H](Cc2c[nH]c3ccccc23)NC(=O)[C@H](CC(=O)O)NC(=O)[C@H](CCC(N)=O)NC(=O)[C@H](Cc2ccc3ccccc3c2)NC(=O)[C@H](C(C)C)NC1=O,,PBS,pH 7.4,2170 µg/mL
CC(/C=C/[C@@H]1C[C@]2(CO2)CC(C)(C)O1)=C\C[C@H]1OC[C@@H](NC(=O)/C=C\[C@H](C)OC(=O)C(C)(C)C)CO1,HPLC,PBS,,> 10 µM
CC[C@H](C)[C@H](NC(C)=O)C(=O)N[C@H]1CSSC[C@@H](C(=O)N[C@H](C(N)=O)[C@@H](C)O)NC(=O)[C@H](CCCNC(=N)N)NC(=O)[C@H](Cc2cnc[nH]2)NC(=O)[C@H](Cc2cccc3ccccc23)NC(=O)CNC(=O)[C@H](Cc2c[nH]c3ccccc23)NC(=O)[C@H](CC(=O)O)NC(=O)[C@H](CCC(N)=O)NC(=O)[C@H](Cc2cn(C)c3ccccc23)NC(=O)[C@H](C(C)C)NC1=O,,PBS,pH 7.4,110 µg/mL
O=c1[nH]c2ccccc2n1CCCN1CCC(n2c(=O)[nH]c3cc(Cl)ccc32)CC1,,FaSSIF,"24 h, pH 7.4, 37 °C",135 µg/mL
CC[C@H](C)[C@H](NC(C)=O)C(=O)N[C@H]1CSSC[C@@H](C(=O)N[C@H](C(N)=O)[C@@H](C)O)NC(=O)[C@H](CCCNC(=N)N)NC(=O)[C@H](Cc2cnc[nH]2)NC(=O)[C@H](Cc2cccc3ccccc23)NC(=O)CNC(=O)[C@H](Cc2c[nH]c3ccccc23)NC(=O)[C@H](CC(=O)O)NC(=O)[C@H](CCC(N)=O)NC(=O)[C@H](Cc2c[nH]c3ccccc23)NC(=O)[C@H](C(C)C)NC1=O,,PBS,pH 7.4,150 µg/mL
COc1cc([C@@H]2c3cc4c(cc3[C@H](O)[C@H]3COC(=O)[C@H]23)OCO4)cc(OC)c1OC,,water,,2200 µg/mL
CC[C@H](C)[C@H](NC(=O)[C@H](CO)NC(=O)[C@H](CCCNC(=N)N)NC(C)=O)C(=O)N[C@H]1CSSC[C@@H](C(=O)N[C@H](C(N)=O)[C@@H](C)O)NC(=O)[C@H](CCCNC(=N)N)NC(=O)[C@H](Cc2c[nH]cn2)NC(=O)[C@H](Cc2cccc3ccccc23)NC(=O)CNC(=O)[C@H](Cc2c[nH]c3ccccc23)NC(=O)[C@H](CC(=O)O)NC(=O)[C@H](CCC(N)=O)NC(=O)[C@H](Cc2cccc3ccccc23)NC(=O)[C@H](C(C)C)NC1=O,,PBS,pH 7.4,200 µg/mL
O=C1C=C(N(Cc2ccc(Cl)nc2)CC(F)F)CO1,,methanol,20 °C,> 250000 µg/mL
